Calls of active or inactive are those of the source.
Columns and labels:
[1] = tested on: Staphylococcus aureus; test: Antibacterial activity against methicillin resistant Staphylococcus aureus 123 assessed as inhibition of bacterial growth at 0.5 ug/ml incubated for 18 to 20 hrs by CLSI protocol based broth microdilution method; type: functional, organism-based; details: dose 0.5 µg/ml, time 18-20 hrs
[2] = tested on: Streptococcus pneumoniae; test: Antibacterial activity against Streptococcus pneumoniae 700677 assessed as inhibition of bacterial growth incubated for 18 to 20 hrs by CLSI protocol based broth microdilution method; type: functional; details: time 18-20 hrs
In short: (§1)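 Streptococci were diluted from a 0.5 McFarland suspension in cation-adjusted Mueller Hinton broth with 5% lysed horse blood. They were incubated with serial dilutions of test agent in broth microdilution, and the MIC was recorded.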

[3] = tested on: Streptococcus pyogenes; test: Antibacterial activity against Streptococcus pyogenes MGAS 9882 assessed as inhibition of bacterial growth incubated for 18 to 20 hrs by CLSI protocol based broth microdilution method; type: functional; details: time 18-20 hrs; in short: as §1
[4] = tested on: Staphylococcus aureus; test: (§2) Antibacterial activity against methicillin resistant Staphylococcus aureus NRS384 USA300 infected in Balb/c mouse model of skin infection assessed as reduction in inflammation administered topically twice daily for three consecutive days from day 4 to 6 and measured 24 hrs post last dose; type: functional, organism-based; details: route top, time 4.0 day
In short: (§3)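 Mice were anesthetized with 2,2,2-tribromoethanol and injected subcutaneously with 100 μL containing 2 × 10^9 CFU MRSA USA300 in 0.5% HPMC in saline. Topical treatment used a petroleum jelly vehicle, with a fusidic acid positive control. Lesions were photographed 24 h after the last dose. A ~1.5 cm2 skin patch (homogenized in 1 mL saline) and the spleen (in 0.5 mL) were serially diluted and plated on MSA at 37 °C overnight for CFU.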

[5] = tested on: Staphylococcus aureus; test: Antibacterial activity against methicillin resistant Staphylococcus aureus 119 assessed as inhibition of bacterial growth incubated for 18 to 20 hrs by CLSI protocol based broth microdilution method; type: functional; details: time 18-20 hrs
In short: (§4)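 Broth microdilution against staphylococcal clinical isolates. Each strain was prepared as a 0.5 McFarland suspension and diluted in cation-adjusted Mueller Hinton broth to ~5 × 10^5 CFU mL−1. Serial dilutions of test agents in DMSO stock were incubated with the bacteria, and the MIC was recorded.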

[6] = tested on: Staphylococcus aureus; test: as §2, with “bacterial burden in spleen” for “inflammation”; type: functional; details: route top; time 4 day; in short: as §3
[7] = tested on: Staphylococcus aureus; test: Antibacterial activity against vancomycin resistant Staphylococcus aureus 9 assessed as inhibition of bacterial growth at 0.5 ug/ml incubated for 18 to 20 hrs by CLSI protocol based broth microdilution method; type: functional, organism-based; details: dose 0.5 µg/ml, time 18-20 hrs
[8] = Hemolytic activity in rabbit erythrocytes at 16 ug/ml incubated for 30 mins by absorbance based assay; type: toxicity, cell-based, Oryctolagus cuniculus, Erythrocyte; details: at 16 µg/mL, read-out: Activity
In short: (§5)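 Rabbit erythrocytes were washed three times in PBS pH 7.4 and adjusted to A540 0.8. They were mixed 1:1 with compound (final 16, 32, 64 μg mL−1) for 30 min at 37 °C. After centrifugation at 13 000 × g for 5 min, supernatant A540 was read as % of 1% Triton X-100 complete hemolysis. PBS served as negative control. Each concentration was run twice.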

[9] = tested on: Staphylococcus aureus; test: Antibacterial activity against methicillin resistant Staphylococcus aureus 384 assessed as inhibition of bacterial growth at 0.5 ug/ml incubated for 18 to 20 hrs by CLSI protocol based broth microdilution method; type: functional, organism-based; details: dose 0.5 µg/ml, time 18-20 hrs
[10] = tested on: Staphylococcus aureus; test: Antibacterial activity against vancomycin resistant Staphylococcus aureus 10 assessed as inhibition of bacterial growth incubated for 18 to 20 hrs by CLSI protocol based broth microdilution method; type: functional; details: time 18-20 hrs; in short: as §4
[11] = tested on: Staphylococcus aureus; test: Antibacterial activity against methicillin resistant Staphylococcus aureus NRS384 USA300 assessed as inhibition of bacterial growth incubated for 18 to 20 hrs by CLSI protocol based broth microdilution method; type: functional; details: time 18-20 hrs, read-out: MIC; in short: as §4
[12] = tested on: Staphylococcus aureus; test: Antibacterial activity against vancomycin resistant Staphylococcus aureus 12 assessed as inhibition of bacterial growth incubated for 18 to 20 hrs by CLSI protocol based broth microdilution method; type: functional; details: time 18-20 hrs; in short: as §4
[13] = tested on: Staphylococcus aureus; test: Antibacterial activity against methicillin resistant Staphylococcus aureus 386 assessed as inhibition of bacterial growth at 0.5 ug/ml incubated for 18 to 20 hrs by CLSI protocol based broth microdilution method; type: functional, organism-based; details: dose 0.5 µg/ml, time 18-20 hrs
[14] = Hemolytic activity in rabbit erythrocytes at 32 to 64 ug/ml incubated for 30 mins by absorbance based assay; type: toxicity, cell-based, Oryctolagus cuniculus; details: erythrocyte, 0.5 h, dose 32-64 µg/ml; in short: as §5
[15] = tested on: Staphylococcus aureus; test: Antibacterial activity against methicillin resistant Staphylococcus aureus 119 assessed as inhibition of bacterial growth at 0.5 ug/ml incubated for 18 to 20 hrs by CLSI protocol based broth microdilution method; type: functional, organism-based; details: dose 0.5 µg/ml, time 18-20 hrs
[16] = tested on: Staphylococcus aureus; test: Antibacterial activity against methicillin resistant Staphylococcus aureus NRS384 USA300 infected in Balb/c mouse model of skin infection assessed as healing administered topically twice daily for three consecutive days from day 4 to 6 and measured 24 hrs post last dose; type: functional, organism-based; details: route top, time 4.0 day; in short: as §3
[17] = tested on: Staphylococcus aureus; test: as §2, with “bacterial burden in skin lesions” for “inflammation”; type: functional; details: route top; time 4 day; in short: as §3
[18] = tested on: Staphylococcus aureus; test: Antibacterial activity against methicillin sensitive Staphylococcus aureus 107 assessed as inhibition of bacterial growth incubated for 18 to 20 hrs by CLSI protocol based broth microdilution method; type: functional; details: time 18-20 hrs; in short: as §4
[19] = tested on: Staphylococcus aureus; test: Antibacterial activity against methicillin sensitive Staphylococcus aureus 107 assessed as inhibition of bacterial growth at 0.5 ug/ml incubated for 18 to 20 hrs by CLSI protocol based broth microdilution method; type: functional, organism-based; details: dose 0.5 µg/ml, time 18-20 hrs
In short: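 Staphylococcal and E. coli strains were diluted from a 0.5 McFarland suspension in cation-adjusted Mueller Hinton broth to ~5 × 10^5 CFU mL−1. They were incubated with serial dilutions of test agent in broth microdilution, and the MIC was recorded.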

[20] = tested on: Vero; test: Cytotoxicity against African green monkey Vero cells assessed as reduction in cell viability at 64 ug/ml incubated for 24 hrs by MTS assay; type: toxicity, cell-based; details: chlorocebus sabaeus, dose 64 µg/ml
In short: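 Vero or HaCaT cells were exposed to 32, 64 and 128 μg mL−1 compound in triplicate for 24 h at 37 °C, 5% CO2, with a DMSO control. MTS was then added for 4 h and OD490 read. Analysis used two-way ANOVA with Dunnett's post hoc test (p < 0.05).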

[21] = tested on: Enterococcus faecium; test: Antibacterial activity against Enterococcus faecium 700221 assessed as inhibition of bacterial growth incubated for 18 to 20 hrs by CLSI protocol based broth microdilution method; type: functional; details: time 18-20 hrs
In short: (§6)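 Enterococci and L. monocytogenes were diluted from a 0.5 McFarland suspension in TSB. They were incubated with serial dilutions of test agent in broth microdilution, and the MIC was recorded.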

[22] = tested on: Staphylococcus aureus; test: Induction of drug resistance in methicillin resistant Staphylococcus aureus NRS384 USA300 assessed as fold change in MIC measured from passage 5 to 14 by broth microdilution method; type: functional
In short: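 Multi-step resistance in MRSA USA300 over 14 consecutive passages, with rifampicin as the control antibiotic. The MIC was determined by broth microdilution at each passage. Resistance was defined as a greater than four-fold rise over the initial MIC.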

[23] = tested on: Listeria monocytogenes; test: Antibacterial activity against Listeria monocytogenes 19111 assessed as inhibition of bacterial growth incubated for 18 to 20 hrs by CLSI protocol based broth microdilution method; type: functional; details: time 18-20 hrs; in short: as §6
[24] = tested on: Enterococcus faecalis; test: Antibacterial activity against Enterococcus faecalis 51299 assessed as inhibition of bacterial growth incubated for 18 to 20 hrs by CLSI protocol based broth microdilution method; type: functional; details: time 18-20 hrs; in short: as §6

C/C(=N\NC(=N)N)c1ccc(NC(=O)Nc2ccc(C#Cc3ccccc3)cc2)cc1
0.5 µg/mL: MIC [2] | MIC [3] | MIC [5] | MIC [10] | MIC [11] | MIC [12] | MIC [18] | MIC [21] | MIC [23] | MIC [24]
Non-Toxic: Activity [20]
1: fold change (FC) [22]
0.5 log10CFU/ml: Activity [17]
>1 log10CFU/ml: Activity [6]
Toxic: Activity [14]
2%: hemolysis at 0.5 h, 16 ug/ml [8]
active: Activity [1] | Activity [4] | Activity [7] | Activity [9] | Activity [13] | Activity [15] | Activity [16] | Activity [19]

— ChEMBL document CHEMBL5230171, “Expanding the structure-activity relationships of alkynyl diphenylurea scaffold as promising antibacterial agents” (RSC Med Chem, 2023)
